N-glyco inh = increase of ERlucT glycosylation luciferase signal, primary screen, N-linked glycosylation inhibitor project, D54 ERlucT cells, luminescence, set 2; 0.23% of 360,000 active; D54 ERlucT glycosylation luciferase reporter, 24 h; percent of 100 nM tunicamycin response; reporter increase, % at 12.5 µM; AID 588692, 2011;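 active means mean luciferase reporter signal, scaled so untreated is 0 and the glycosylation-blocking control 100, at or above a set limit in every replicate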;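 further: luciferase carries N-glycosylation sites so blocking glycosylation raises the light; 0% = median of neutral control wells and 100% = median of 100 nM tunicamycin wells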
UCH37 DUB inh = inhibitors of human UCH37 deubiquitinase, primary screen, biochemical, Ub-AMC cleavage, fluorescence. Ubiquitin carboxyl-terminal hydrolase isozyme L5 (Homo sapiens), Q9Y5K5. purified proteasome/UCH37. inhibition, % (test concentration not listed). 0.33% of 330,000 active. AID 588478, 2011;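 active means mean inhibition over replicate wells above about 20%, limit read from the data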;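 further: 0% = compound-free wells with enzyme and 100% = wells lacking proteasome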
Target sequence (Q9Y5K5 whole entry, looked up): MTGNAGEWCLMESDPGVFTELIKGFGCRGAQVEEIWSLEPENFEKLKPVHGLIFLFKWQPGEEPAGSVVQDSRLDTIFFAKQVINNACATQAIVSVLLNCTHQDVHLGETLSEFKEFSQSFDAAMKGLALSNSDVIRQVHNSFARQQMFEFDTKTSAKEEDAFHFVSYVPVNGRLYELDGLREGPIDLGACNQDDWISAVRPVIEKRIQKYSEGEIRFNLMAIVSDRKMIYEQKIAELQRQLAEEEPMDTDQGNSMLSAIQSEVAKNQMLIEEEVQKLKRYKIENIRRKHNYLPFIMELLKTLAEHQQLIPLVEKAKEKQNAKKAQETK
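Schedule: 30 min plus 25 min, room temperature / Material: human UCH37 within purified proteasomes / Technique: AMC fluorescence intensity at 355/460 nm / Buffer or medium: pH 7.4 Tris-HCl (50 mM) with ovalbumin, ATP-MgCl2, DTT / Controls: wells without proteasome as full block, compound-free enzyme plus substrate as uninhibited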
aDG glyco act = activators of alpha-DG glycosylation, primary screen, uHTS, Pro5-aDG cells, AlphaScreen | 0.22% of 360,000 active | activation, % at 10 µM | AID 624168, 2012 | alpha-DG glycosylation AlphaScreen (IIH6); 0% Pro5, 100% B10-LARGE cell signal;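 active means activation of at least 8% versus controls, or a plate z-score of at least 8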;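 further: Pro5 are CHO cells carrying HIG-tagged alpha-DG that lacks glycosylation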
MsrA inh = bovine MsrA enzyme inhibitors, primary screen, biochemical, absorbance, HTS | 0.75% of 360,000 active | purified bovine MsrA, absorbance read-out | Methionine sulfoxide reductase A (Bos taurus) | AID 651718, 2012 | inhibition, % at 15.5 µM;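 further: 0% = vehicle wells with enzyme and 100% = reference inhibitor wells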
bovine MsrA act = bovine MsrA enzyme activators, primary screen, biochemical, absorbance, HTS | Methionine sulfoxide reductase A (Bos taurus) | purified bovine MsrA, absorbance read-out | activation, % at 10.6 µM | 0.3% of 360,000 active | AID 602163, 2012; in the data active means activation above about 7.5%;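 further: 0% = vehicle and 100% = reference activator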
Vif inh = HIV Vif self-association inhibitors, primary screen, imaging, HEK293T, single point | HEK293T cells, Vif self-association by quenched fluorescence, 24 h | 0.35% of 340,000 active | inhibition, % at 7.49 µM | AID 602346, 2012; in the data active means inhibition above about 50%, passing the limit was not always enough
MsrA conf = bovine MsrA inhibitors, retest, confirmation, biochemical, absorbance, HTS; shares compounds with MsrA inh; 41% of 2,300 active; inhibition, % at 15.5 µM; purified bovine MsrA, absorbance read-out; AID 651822, 2012;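 further: coupled to thioredoxin reductase with NADPH and selenocystamine and DMSO as substrate; 0% = vehicle only and 100% = full effect of reference inhibitor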
The depositor's hits bear a star. A selection: hits, their analogues and other compounds. The true share with any hit is near 1.9%. Unless noted, no stated cut-off is given here; in the data, active means inhibition above about 4.5%; inactive means the rest.

`Cc1csc(SCc2nnc(-c3ccccc3Br)o2)n1` gave N-glyco inh -10, UCH37 DUB inh 2, aDG glyco act 0, MsrA inh 1, bovine MsrA act -9 and Vif inh -6.
Cc1cc(C)n(-c2nnc(C)n2N=Cc2cc(Br)ccc2OCc2ccccc2)n1 was read as UCH37 DUB inh 0.
CC1CCN(C2=NC(=O)/C(=C/c3ccccc3F)S2)CC1 was read as N-glyco inh -14, UCH37 DUB inh 8, aDG glyco act 0, MsrA inh 5.4*, bovine MsrA act -3, Vif inh -6 and MsrA conf 4.
Cc1ccc(C(=O)N/N=C\c2cccn2C)cn1 was read as N-glyco inh 0, aDG glyco act 1, MsrA inh 7.8*, bovine MsrA act -11, Vif inh 10 and MsrA conf 4.7*.
`CCCN1C(=O)C(=NOCC(=O)NC23CC4CC(CC(C4)C2)C3)c2ccccc21` gave UCH37 DUB inh 2.
Cc1ccc(NCC(=O)NN=Cc2cc(O)ccc2[N+](=O)[O-])cc1 was read as UCH37 DUB inh 10.
CCOc1ccc(NC2=CC(=O)C(=O)c3ccccc32)cc1 was read as N-glyco inh -20, aDG glyco act 7, MsrA inh -1, bovine MsrA act 5 and Vif inh -14.
Screening CCN(N=C/C=C/c1ccccc1)c1cc(=O)n(C)c(=O)[nH]1 returned UCH37 DUB inh 20.
Cc1cc(NC(=O)/C(C#N)=C/c2ccco2)n(-c2ccccc2)n1 was read as N-glyco inh -1, UCH37 DUB inh 16, aDG glyco act 0, MsrA inh 8.7*, bovine MsrA act -4, Vif inh 1 and MsrA conf 4.
Screening COc1ccccc1/C=C/C=N/NC(=O)c1ccc(=O)n(C)c1 returned N-glyco inh -1, aDG glyco act 0, MsrA inh 8.1*, bovine MsrA act -12, Vif inh 2 and MsrA conf 6.9*.
`CCC1=Nc2cc(C(=O)NCCN3CCOCC3)ccc2Sc2ccc(C)cc21` gave N-glyco inh 0, UCH37 DUB inh 6, aDG glyco act 0, MsrA inh 0, bovine MsrA act -1 and Vif inh -24.
CCN1CCN(CC(=O)NN=Cc2ccc(F)cc2F)CC1 was read as UCH37 DUB inh -1.
`C=CCn1cc(C=NNC(=O)COc2cccc3cccnc23)c2ccccc21` gave UCH37 DUB inh 4.
For Cc1oc2c(c1C(=O)c1ccc(Cl)cc1)C(=O)C(=O)c1ccccc1-2 the results were N-glyco inh -22, aDG glyco act -1, MsrA inh -2 and bovine MsrA act 5.
O=C(Nc1nc2cc3c(cc2s1)OCO3)C1=COCCO1 was read as N-glyco inh -20, UCH37 DUB inh 10, aDG glyco act 0, MsrA inh 5.2*, bovine MsrA act -5, Vif inh -5 and MsrA conf 2.
For Cc1cc(C)c(C=NNC(=O)c2nnn(-c3nonc3N)c2COc2ccc(F)cc2)c(C)c1 the results were UCH37 DUB inh 4.
`CC(=NN=C(N)SC1CC(=O)N(c2ccc(Cl)c(Cl)c2)C1=O)c1cccs1` (configuration not stated) gave UCH37 DUB inh 10.
Screening Cc1ccc(C)c(/C(O)=C2\C(=O)C(=O)N(CCCN3CCOCC3)C2c2cccnc2)c1 (configuration not stated) returned N-glyco inh 1, UCH37 DUB inh 2, aDG glyco act 1, MsrA inh 16*, bovine MsrA act -5, Vif inh 6 and MsrA conf 0.
Screening COc1cc(/C=N/Nc2nc3ccccc3[nH]2)ccc1O returned N-glyco inh -6, aDG glyco act 2, MsrA inh 4.9*, bovine MsrA act -4, Vif inh -1 and MsrA conf 3.
`C=C(C)CNC(=S)N/N=C/c1ccc(N2CCOCC2)cc1` gave N-glyco inh -2, aDG glyco act 4, MsrA inh 6.1*, bovine MsrA act -6, Vif inh 0 and MsrA conf 5.1*.
`CCN(CC)c1ccc(/C=N/NC(=O)CNC(=O)C2COc3ccccc3O2)c(O)c1` (configuration not stated) gave N-glyco inh -10, aDG glyco act 2, MsrA inh 5.2*, bovine MsrA act -10, Vif inh 3 and MsrA conf 3.
For CC(=NNC(=O)c1ccc(C)nc1)c1ccc2c(c1)CCCC2 the results were UCH37 DUB inh 19.
Screening CN(C)/C=C1\N=C(c2ccccc2)OC1=O returned N-glyco inh 2, UCH37 DUB inh 20*, aDG glyco act 0, MsrA inh 8.9*, bovine MsrA act -11, Vif inh 16 and MsrA conf 6.0*.
For CC(/C=C/c1ccccc1)=NNC(=O)c1cccc(Br)c1 the results were UCH37 DUB inh 2.
For O=[N+]([O-])c1c(Nc2ccccc2O)cc(N2CCOCC2)c2nonc12 the results were N-glyco inh -3, UCH37 DUB inh 12, aDG glyco act 0, MsrA inh 18*, bovine MsrA act -6, Vif inh -5 and MsrA conf 24*.
Cc1ccc(-c2cc(N)n[nH]2)cc1 was read as N-glyco inh 0, UCH37 DUB inh 0, aDG glyco act 0, MsrA inh -1, bovine MsrA act -13 and Vif inh 2.
Screening CC(=O)c1sc(NC(=O)COc2ccc(Br)cc2)nc1C returned N-glyco inh 5, UCH37 DUB inh 2, aDG glyco act 0, MsrA inh 0, bovine MsrA act -5 and Vif inh -4.
Screening Nc1nonc1-n1nnc(C(=O)NN=Cc2ccccc2O)c1CN1CCCC1 returned UCH37 DUB inh 3.
For CCN1C(=O)/C(=C\N(C)C)NC1=S the results were N-glyco inh 0, UCH37 DUB inh 9, aDG glyco act 0, MsrA inh 5.0*, bovine MsrA act -7, Vif inh 2 and MsrA conf 3.

Screening data (PubChem BioAssay)
